Test results from ChEMBL document CHEMBL4480426, “Novel multi-target directed ligands based on annelated xanthine scaffold with aromatic substituents acting on adenosine receptor and monoamine oxidase B. Synthesis, in vitro and in silico studies” (Bioorg Med Chem, 2019).

Experiments:
[1] = target: T1, Adenosine receptor A3 (Homo sapiens) (UniProt P0DMS8); experiment: Displacement of [3H]PSB11 from recombinant human adenosine A3 receptor expressed in CHO cells at 1 uM relative to control; assay type: cell-based
T1 sequence (whole entry): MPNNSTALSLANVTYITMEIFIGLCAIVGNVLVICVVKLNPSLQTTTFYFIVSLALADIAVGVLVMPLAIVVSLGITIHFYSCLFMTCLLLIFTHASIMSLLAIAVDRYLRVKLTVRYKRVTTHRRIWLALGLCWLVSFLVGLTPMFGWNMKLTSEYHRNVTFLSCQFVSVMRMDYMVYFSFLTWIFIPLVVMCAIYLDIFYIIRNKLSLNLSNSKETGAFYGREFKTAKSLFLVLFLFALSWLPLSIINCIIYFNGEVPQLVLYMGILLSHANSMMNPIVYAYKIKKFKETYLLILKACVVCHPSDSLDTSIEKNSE
In short: (§1)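 Purchased membranes of CHO cells expressing human A1 ([3H]CCPA) or human A3 ([3H]PSB-11). A single high compound concentration is screened first; for potent compounds, full inhibition curves spanning 3 orders of magnitude. At least three independent experiments.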

Adenosine receptor A2b = target: T2, Adenosine receptor A2b (Homo sapiens, UniProt P29275); experiment: Displacement of [3H]PSB603 from recombinant human adenosine A2b receptor expressed in HEK293 cells; assay type: cell-based
T2 sequence (P29275 whole entry): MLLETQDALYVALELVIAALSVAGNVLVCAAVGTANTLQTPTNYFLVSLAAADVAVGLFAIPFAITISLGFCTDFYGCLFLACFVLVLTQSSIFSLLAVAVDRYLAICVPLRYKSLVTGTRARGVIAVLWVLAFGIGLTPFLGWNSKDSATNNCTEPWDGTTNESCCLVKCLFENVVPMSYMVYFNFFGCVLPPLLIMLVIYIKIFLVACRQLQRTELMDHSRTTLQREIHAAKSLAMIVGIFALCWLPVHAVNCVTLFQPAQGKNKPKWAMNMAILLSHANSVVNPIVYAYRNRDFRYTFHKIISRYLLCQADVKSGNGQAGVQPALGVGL

[2] = target: T3, Amine oxidase [flavin-containing] B (Homo sapiens, UniProt P27338); experiment: Inhibition of recombinant human MAOB expressed in baculovirus infected BTI insect cells using p-tyramine as substrate preincubated for 30 mins followed by substrate addition and measured over 45 mins by horseradish peroxidase-Amplex Red-coupled fluorometric assay
T3 sequence (P27338 whole entry): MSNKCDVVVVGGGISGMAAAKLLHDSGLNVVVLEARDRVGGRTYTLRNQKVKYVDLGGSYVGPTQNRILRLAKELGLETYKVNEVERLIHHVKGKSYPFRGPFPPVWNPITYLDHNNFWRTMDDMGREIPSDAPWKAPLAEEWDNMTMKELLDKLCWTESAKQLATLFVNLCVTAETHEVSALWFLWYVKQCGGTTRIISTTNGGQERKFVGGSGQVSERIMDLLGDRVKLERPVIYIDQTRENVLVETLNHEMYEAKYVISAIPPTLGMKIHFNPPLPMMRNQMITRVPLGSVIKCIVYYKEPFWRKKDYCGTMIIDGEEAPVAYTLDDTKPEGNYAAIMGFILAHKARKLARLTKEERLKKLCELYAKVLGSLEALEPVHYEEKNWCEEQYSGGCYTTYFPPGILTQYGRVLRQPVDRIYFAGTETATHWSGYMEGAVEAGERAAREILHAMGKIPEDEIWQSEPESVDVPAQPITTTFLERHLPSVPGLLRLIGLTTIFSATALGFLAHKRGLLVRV
In short: (§2)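 Human recombinant MAO-A or MAO-B enzyme. Activity detected fluorometrically with the Amplex Red monoamine oxidase assay.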

[3] = target: T4, Adenosine receptor A1 (Homo sapiens) (UniProt P30542); experiment: Displacement of [3H]CCPA from recombinant human adenosine A1 receptor expressed in CHO cells at 1 uM relative to control; assay type: cell-based; in short: as §1
T4 sequence (whole entry): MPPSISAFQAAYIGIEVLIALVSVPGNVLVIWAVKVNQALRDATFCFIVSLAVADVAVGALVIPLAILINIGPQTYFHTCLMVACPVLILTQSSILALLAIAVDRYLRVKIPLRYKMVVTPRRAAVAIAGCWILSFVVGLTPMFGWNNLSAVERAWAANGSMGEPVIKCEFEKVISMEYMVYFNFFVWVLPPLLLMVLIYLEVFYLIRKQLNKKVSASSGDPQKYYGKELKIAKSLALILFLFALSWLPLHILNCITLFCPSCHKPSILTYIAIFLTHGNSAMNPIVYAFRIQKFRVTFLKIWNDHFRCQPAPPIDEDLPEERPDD

[4] = target: T5, Amine oxidase [flavin-containing] A (Homo sapiens, UniProt P21397); experiment: Inhibition of recombinant human MAOA expressed in baculovirus infected BTI insect cells using p-tyramine as substrate preincubated for 30 mins followed by substrate addition and measured over 45 mins by horseradish peroxidase-Amplex Red-coupled fluorometric assay; in short: as §2
T5 sequence (P21397 whole entry): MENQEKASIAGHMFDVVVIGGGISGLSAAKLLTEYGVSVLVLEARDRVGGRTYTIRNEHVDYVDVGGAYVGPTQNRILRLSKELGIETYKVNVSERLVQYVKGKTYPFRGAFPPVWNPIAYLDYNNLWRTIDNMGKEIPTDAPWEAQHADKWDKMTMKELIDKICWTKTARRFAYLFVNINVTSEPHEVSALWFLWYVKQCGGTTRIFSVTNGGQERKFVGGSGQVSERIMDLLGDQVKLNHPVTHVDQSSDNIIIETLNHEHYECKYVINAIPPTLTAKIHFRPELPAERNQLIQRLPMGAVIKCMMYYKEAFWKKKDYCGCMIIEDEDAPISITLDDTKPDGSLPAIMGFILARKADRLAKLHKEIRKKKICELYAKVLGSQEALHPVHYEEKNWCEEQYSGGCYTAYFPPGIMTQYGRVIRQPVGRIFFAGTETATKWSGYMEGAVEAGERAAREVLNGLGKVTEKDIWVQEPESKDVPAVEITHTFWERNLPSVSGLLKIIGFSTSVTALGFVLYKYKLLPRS

Adenosine receptor A1 [5] = target: T6, Adenosine receptor A1 (Homo sapiens, UniProt P30542); experiment: Displacement of [3H]CCPA from recombinant human adenosine A1 receptor expressed in CHO cells; assay type: cell-based
T6 sequence (P30542 whole entry): T4 sequence (whole entry)

[6] = target: T7, Adenosine receptor A2b (Homo sapiens) (UniProt P29275); experiment: Displacement of [3H]PSB603 from recombinant human adenosine A2b receptor expressed in HEK293 cells at 1 uM relative to control; assay type: cell-based
T7 sequence (whole entry): T2 sequence (P29275 whole entry)
In short: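 Purchased membranes of HEK cells expressing human A2A ([3H]MSX-2) or human A2B ([3H]PSB-603). A single high compound concentration is screened first; for potent compounds, full inhibition curves spanning 3 orders of magnitude. At least three independent experiments.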

Adenosine receptor A2a = Adenosine receptor A2a (Homo sapiens, UniProt P29274); experiment: Displacement of [3H]MSX2 from recombinant human adenosine A2a receptor expressed in HEK293 cells; assay type: cell-based
Sequence of Adenosine receptor A2a (P29274 whole entry): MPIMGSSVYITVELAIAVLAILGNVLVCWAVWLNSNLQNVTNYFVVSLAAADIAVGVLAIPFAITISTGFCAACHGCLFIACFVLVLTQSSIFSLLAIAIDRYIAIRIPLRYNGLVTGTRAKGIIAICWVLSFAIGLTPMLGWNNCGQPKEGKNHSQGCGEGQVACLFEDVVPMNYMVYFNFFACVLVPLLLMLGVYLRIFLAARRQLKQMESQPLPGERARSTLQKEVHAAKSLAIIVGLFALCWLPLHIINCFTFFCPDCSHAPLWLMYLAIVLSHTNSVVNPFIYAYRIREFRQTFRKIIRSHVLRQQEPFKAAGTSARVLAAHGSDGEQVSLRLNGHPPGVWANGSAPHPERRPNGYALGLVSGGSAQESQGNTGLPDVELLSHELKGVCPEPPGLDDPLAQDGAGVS

Adenosine receptor A3 = target: T8, Adenosine receptor A3 (Homo sapiens, UniProt P0DMS8); experiment: Displacement of [3H]PSB11 from recombinant human adenosine A3 receptor expressed in CHO cells; assay type: cell-based
T8 sequence (P0DMS8 whole entry): T1 sequence (whole entry)

[7] = target: T5, Amine oxidase [flavin-containing] A; experiment: Inhibition of recombinant human MAOA expressed in baculovirus infected BTI insect cells at 1 to 100 uM using p-tyramine as substrate preincubated for 30 mins followed by substrate addition and measured over 45 mins by horseradish peroxidase-Amplex Red-coupled fluorometric assay relative to control; details: 0.75 h; in short: as §2
Adenosine receptor A1 [8] = target: T9, Adenosine receptor A1 (Rattus norvegicus, UniProt P25099); experiment: Displacement of [3H]CCPA from adenosine A1 receptor in rat brain cortical membranes; assay type: cell membranes
T9 sequence (P25099 whole entry): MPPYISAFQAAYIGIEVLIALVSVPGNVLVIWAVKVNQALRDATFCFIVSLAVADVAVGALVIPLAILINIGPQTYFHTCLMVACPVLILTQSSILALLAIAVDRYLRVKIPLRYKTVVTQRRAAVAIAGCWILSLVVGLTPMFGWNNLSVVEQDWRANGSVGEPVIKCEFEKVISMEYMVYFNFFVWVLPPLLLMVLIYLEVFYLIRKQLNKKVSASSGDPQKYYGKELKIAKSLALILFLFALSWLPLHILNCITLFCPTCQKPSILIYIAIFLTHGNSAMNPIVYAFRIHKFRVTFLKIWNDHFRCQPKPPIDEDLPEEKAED

SMILES	inhibition [1] [%]	Ki (Adenosine receptor A2b) [nM]	IC50 [2] [nM]	inhibition [3] [%]	IC50 [4] [nM]	Ki (Adenosine receptor A1 [5]) [nM]	inhibition [6] [%]	Ki (Adenosine receptor A2a) [nM]	Ki (Adenosine receptor A3) [nM]	inhibition (INH) [7] [%]	Ki (Adenosine receptor A1 [8]) [nM]
Cn1c(=O)c2c(nc3n2CCCN3Cc2ccc(Br)cc2F)n(C)c1=O		> 1000	426		> 1000			> 1000	> 1000	-2	4130
Cn1c(=O)c2c(nc3n2CCCN3Cc2ccc(Cl)cc2F)n(C)c1=O		> 1000	377		> 1000			8910	> 1000	2	4900
COc1ccc(CN2CCCn3c2nc2c3c(=O)n(C)c(=O)n2C)cc1Cl		> 1000	407		> 100000			8000	> 1000	38	> 1000
Cn1c(=O)c2c(nc3n2CCCN3Cc2cc(Cl)ccc2Cl)n(C)c1=O		> 1000	758					> 1000	> 1000		3020
Cn1c(=O)c2c(nc3n2CCCN3Cc2ccc(Cl)c(C(F)(F)F)c2)n(C)c1=O		> 1000	310		> 1000			> 1000	> 1000	2	> 1000
COc1ccccc1CN1CCCCn2c1nc1c2c(=O)n(C)c(=O)n1C	19	> 1000	1920	13	> 1000	> 1000	16	959	> 1000	2	
Cn1c(=O)c2c(nc3n2CCCN3Cc2cccc(Br)c2)n(C)c1=O		> 1000	396		> 1000			1700	> 1000	-1	965
Cn1c(=O)c2c(nc3n2CCCN3Cc2ccccc2F)n(C)c1=O		> 1000	583		> 1000			1210	> 1000	-1	1780
Cn1c(=O)c2c(nc3n2CCCN3Cc2ccc(F)cc2Cl)n(C)c1=O		> 1000	411					> 1000	> 1000		> 1000
Cn1c(=O)c2c(nc3n2CCCN3Cc2cc(C(F)(F)F)ccc2Cl)n(C)c1=O		> 1000	1070					> 1000	> 1000		931
COc1ccc(Cl)c(CN2CCCn3c2nc2c3c(=O)n(C)c(=O)n2C)c1F			840		> 100000			627		16	927
Cc1cccc(CN2CCCn3c2nc2c3c(=O)n(C)c(=O)n2C)c1		> 1000	313		> 100000			> 1000	> 1000	17	1910
Cn1c(=O)c2c(nc3n2CCCN3Cc2cc(Br)ccc2F)n(C)c1=O		> 1000	1180					> 1000	> 1000		486

Next, values leading:

inhibition [1] [%]	Ki (Adenosine receptor A2b) [nM]	IC50 [2] [nM]	inhibition [3] [%]	IC50 [4] [nM]	Ki (Adenosine receptor A1 [5]) [nM]	inhibition [6] [%]	Ki (Adenosine receptor A2a) [nM]	Ki (Adenosine receptor A3) [nM]	inhibition (INH) [7] [%]	Ki (Adenosine receptor A1 [8]) [nM]	SMILES
20	> 1000	171	23	> 1000	> 1000	43	> 1000	> 1000	-6		Cn1c(=O)c2c(nc3n2CCCCN3Cc2ccc(F)c(Br)c2)n(C)c1=O
	> 1000	264		> 100000			> 1000	> 1000	9	> 1000	Cn1c(=O)c2c(nc3n2CCCN3Cc2ccc(Cl)c(F)c2)n(C)c1=O
26	> 1000	371		> 1000	651	41	> 1000	> 1000	6		Cn1c(=O)c2c(nc3n2CCCCN3Cc2cccc(Br)c2)n(C)c1=O
15	> 1000	343	10	> 1000	> 1000	41	881	> 1000	4		Cn1c(=O)c2c(nc3n2CCCCN3Cc2ccccc2Cl)n(C)c1=O
10	> 1000	364	13	> 1000	> 1000	13	> 1000	> 1000	6		Cn1c(=O)c2c(nc3n2CCCCN3Cc2ccc(Cl)cc2)n(C)c1=O
	> 1000	346		> 1000			8270	> 1000	1	4360	Cn1c(=O)c2c(nc3n2CCCN3Cc2ccc(F)c(Br)c2)n(C)c1=O
		1350									Cn1c(=O)c2c(nc3n2CCCN3Cc2ccc(C(C)(C)C)cc2)n(C)c1=O
